The record followed here is ChEMBL document CHEMBL3098097, “Design, synthesis and evaluation of 7-azaindazolyl-indolyl-maleimides as glycogen synthase kinase-3β (GSK-3β) inhibitors” (Eur J Med Chem, 2013).

Calls of active or inactive are those of the source. The rule behind the calls is not given here. A value given as a limit tells only on which side of the number the result lay.

Test [1] has as its target T1, Glycogen synthase kinase-3 beta (Homo sapiens, UniProt P49841). Nature of the test: Inhibition of recombinant GST-tagged GSK-3beta (unknown origin) expressed in Escherichia coli BL21 assessed as phosphate incorporation in CREB.
Target sequence in this assay (P49841 whole entry): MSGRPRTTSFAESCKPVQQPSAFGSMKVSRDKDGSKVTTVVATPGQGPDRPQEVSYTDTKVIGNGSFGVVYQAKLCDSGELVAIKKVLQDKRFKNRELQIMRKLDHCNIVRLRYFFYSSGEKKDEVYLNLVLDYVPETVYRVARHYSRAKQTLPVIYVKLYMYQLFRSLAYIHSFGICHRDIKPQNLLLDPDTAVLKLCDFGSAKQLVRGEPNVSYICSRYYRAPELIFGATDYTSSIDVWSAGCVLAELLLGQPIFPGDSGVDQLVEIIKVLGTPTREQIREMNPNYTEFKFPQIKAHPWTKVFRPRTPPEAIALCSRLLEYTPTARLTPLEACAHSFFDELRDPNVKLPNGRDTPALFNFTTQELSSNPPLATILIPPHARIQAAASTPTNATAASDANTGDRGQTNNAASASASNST
In test [2] the target is T1, Glycogen synthase kinase-3 beta. As to the kind of experiment: Inhibition of recombinant GST-tagged GSK-3beta (unknown origin) expressed in Escherichia coli BL21 assessed as phosphate incorporation in CREB at 20 ug/mL relative to control. The method, boiled down: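 GST-GSK-3β expressed in E. coli BL21-CodonPlus (DE3), purified by GSTrap and thrombin-cleaved. Activity measured by Z'-LYTE kinase assay at 50 nM final enzyme. Run in triplicate with blanks subtracted. Activity given as pmol phosphate incorporated into CREB per minute or as percent of maximal activity.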
Target sequence in this assay (P49841 whole entry, looked up): as the sequence (P49841 whole entry) above

The target in test [3] is Mitogen-activated protein kinase 3 (Homo sapiens, UniProt P27361). As to the kind of experiment: Inhibition of recombinant ERK1 (unknown origin) expressed in Escherichia coli. The method, boiled down: (§1)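 E. coli-expressed recombinant kinase tested in a Z'-LYTE kinase assay kit.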
Sequence of Mitogen-activated protein kinase 3 (P27361 whole entry): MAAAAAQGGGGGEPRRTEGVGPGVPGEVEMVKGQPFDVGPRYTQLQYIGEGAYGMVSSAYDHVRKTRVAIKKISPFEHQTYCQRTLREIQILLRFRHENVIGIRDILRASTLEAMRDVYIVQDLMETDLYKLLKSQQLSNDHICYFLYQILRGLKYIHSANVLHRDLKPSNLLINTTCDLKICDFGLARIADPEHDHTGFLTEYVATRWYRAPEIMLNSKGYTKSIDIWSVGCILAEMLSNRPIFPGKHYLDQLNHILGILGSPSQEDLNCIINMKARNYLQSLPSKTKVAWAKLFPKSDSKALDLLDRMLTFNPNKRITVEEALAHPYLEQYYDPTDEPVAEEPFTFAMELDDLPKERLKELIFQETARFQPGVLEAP
The target in test [4] is T1, Glycogen synthase kinase-3 beta. As to the kind of experiment: Inhibition of GSK-3beta in human SH-SY5Y cells assessed as reduction of amyloid beta (25 to 35)-induced Tau hyperphosphorylation at Ser396 at 10 uM incubated for 1 hr prior to amyloid beta (25 to 35) induction measured after 6 hrs by Western blotting analysis. The class given is cell-based. The method, boiled down:
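SH-SY5Y cells (ATCC) in 1:1 DMEM:Ham's F12 with 10% FBS and 1% penicillin/streptomycin, 5% CO2. Grown to ~80% confluence, serum-deprived 12 h, inhibitor added 1 h before Aβ25–35 for another 6 h. Lysed in SDS loading buffer, run on 10% SDS-PAGE, blotted to PVDF, probed with rabbit anti-Tau pS396, ECL detection.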
Background: A western blot detects proteins with antibodies after separation by electrophoresis.
Target sequence in this assay (P49841 whole entry, looked up): as the sequence (P49841 whole entry) above

The target of test [5] is Dual specificity mitogen-activated protein kinase kinase 1 (Homo sapiens, UniProt Q02750). Nature of the test: Inhibition of recombinant MEK1 (unknown origin) expressed in Escherichia coli. An outline of the steps: as §1
Sequence of Dual specificity mitogen-activated protein kinase kinase 1 (Q02750 whole entry): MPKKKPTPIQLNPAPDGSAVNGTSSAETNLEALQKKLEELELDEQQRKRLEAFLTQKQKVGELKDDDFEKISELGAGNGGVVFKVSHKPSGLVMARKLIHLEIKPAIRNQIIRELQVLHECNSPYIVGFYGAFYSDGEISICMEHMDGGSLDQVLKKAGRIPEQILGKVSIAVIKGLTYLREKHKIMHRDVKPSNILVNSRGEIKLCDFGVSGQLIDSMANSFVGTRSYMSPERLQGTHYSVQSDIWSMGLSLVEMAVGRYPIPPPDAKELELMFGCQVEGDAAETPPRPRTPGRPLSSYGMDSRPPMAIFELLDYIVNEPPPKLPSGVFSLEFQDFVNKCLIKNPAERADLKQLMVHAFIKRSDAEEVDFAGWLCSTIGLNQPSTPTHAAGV
Test [6] deals with T2, Aurora kinase A (Homo sapiens, UniProt O14965).
T2 sequence (O14965 whole entry): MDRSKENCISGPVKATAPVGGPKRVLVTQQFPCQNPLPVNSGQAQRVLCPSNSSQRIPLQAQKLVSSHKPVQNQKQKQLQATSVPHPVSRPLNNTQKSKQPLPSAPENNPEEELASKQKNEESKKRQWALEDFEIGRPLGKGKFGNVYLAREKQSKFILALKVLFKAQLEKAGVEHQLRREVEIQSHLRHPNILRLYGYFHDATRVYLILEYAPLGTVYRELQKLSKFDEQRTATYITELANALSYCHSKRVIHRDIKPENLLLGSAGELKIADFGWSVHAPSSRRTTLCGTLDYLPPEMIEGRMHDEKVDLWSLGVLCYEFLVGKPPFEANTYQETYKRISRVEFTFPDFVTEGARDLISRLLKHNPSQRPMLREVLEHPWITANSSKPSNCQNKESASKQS
As to the kind of experiment: Inhibition of recombinant aurora kinase A (unknown origin) expressed in Escherichia coli. An outline of the steps: as §1

In test [7] the target is T3, Inhibitor of nuclear factor kappa-B kinase subunit beta (Homo sapiens, UniProt O14920).
T3 sequence (O14920 whole entry): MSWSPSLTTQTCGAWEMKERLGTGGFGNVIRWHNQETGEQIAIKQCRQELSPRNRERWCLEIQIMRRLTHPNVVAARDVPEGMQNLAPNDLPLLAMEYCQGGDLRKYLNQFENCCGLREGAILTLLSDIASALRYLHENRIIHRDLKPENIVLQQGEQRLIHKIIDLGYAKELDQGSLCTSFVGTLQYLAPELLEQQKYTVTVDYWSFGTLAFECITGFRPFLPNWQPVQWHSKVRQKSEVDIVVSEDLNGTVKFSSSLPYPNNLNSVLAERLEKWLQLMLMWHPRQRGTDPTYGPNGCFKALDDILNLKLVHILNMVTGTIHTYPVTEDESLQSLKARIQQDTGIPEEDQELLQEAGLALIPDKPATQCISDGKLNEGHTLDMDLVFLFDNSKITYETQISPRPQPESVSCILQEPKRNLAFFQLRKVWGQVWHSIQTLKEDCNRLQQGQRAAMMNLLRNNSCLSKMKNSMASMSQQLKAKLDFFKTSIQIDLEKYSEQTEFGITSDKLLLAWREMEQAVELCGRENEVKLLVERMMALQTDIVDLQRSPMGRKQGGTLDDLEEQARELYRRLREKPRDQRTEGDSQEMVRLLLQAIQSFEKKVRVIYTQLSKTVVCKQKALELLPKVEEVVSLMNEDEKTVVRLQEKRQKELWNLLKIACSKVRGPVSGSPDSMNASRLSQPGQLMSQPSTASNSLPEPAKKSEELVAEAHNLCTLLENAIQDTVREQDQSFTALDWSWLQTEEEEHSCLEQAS
Nature of the test: Inhibition of recombinant IKK2 (unknown origin) expressed in baculovirus expression system. The method, boiled down:
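Recombinant kinase expressed in the Bac-to-Bac baculovirus system, tested in a Z'-LYTE kinase assay kit.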

For test [8], the target named is T4, Protein kinase C epsilon type (Homo sapiens, UniProt Q02156).
T4 sequence (Q02156 whole entry): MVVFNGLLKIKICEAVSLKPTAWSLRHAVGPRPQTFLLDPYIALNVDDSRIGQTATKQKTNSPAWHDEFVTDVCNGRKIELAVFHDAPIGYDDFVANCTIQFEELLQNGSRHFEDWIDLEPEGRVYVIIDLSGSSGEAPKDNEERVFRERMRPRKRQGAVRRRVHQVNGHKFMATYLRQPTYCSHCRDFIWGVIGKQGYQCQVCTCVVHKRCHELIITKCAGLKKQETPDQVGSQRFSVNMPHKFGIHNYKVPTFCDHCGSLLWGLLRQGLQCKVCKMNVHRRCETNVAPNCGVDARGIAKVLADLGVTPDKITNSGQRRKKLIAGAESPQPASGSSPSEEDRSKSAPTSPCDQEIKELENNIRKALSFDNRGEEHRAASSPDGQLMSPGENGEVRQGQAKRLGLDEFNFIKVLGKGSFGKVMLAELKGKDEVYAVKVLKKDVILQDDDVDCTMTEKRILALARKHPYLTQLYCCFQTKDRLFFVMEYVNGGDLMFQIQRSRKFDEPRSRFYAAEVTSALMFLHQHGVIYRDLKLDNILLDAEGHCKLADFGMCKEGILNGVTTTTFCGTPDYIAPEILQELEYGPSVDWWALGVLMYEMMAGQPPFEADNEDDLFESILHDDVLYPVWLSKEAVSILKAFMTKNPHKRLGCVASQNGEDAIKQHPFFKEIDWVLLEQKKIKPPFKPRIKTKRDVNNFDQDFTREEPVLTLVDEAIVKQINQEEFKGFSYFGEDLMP
As to the kind of experiment: Inhibition of recombinant PKCE (unknown origin) expressed in baculovirus expression system.

By IC50 is commonly meant the concentration that inhibits the measured activity by half. `O=C1NC(=O)C(c2nn(CCCN3CCOCC3)c3ncccc23)=C1c1cn(Cc2ccccc2)c2ccccc12`: the IC50 in test [1] came to 1.9 µM.
On the same count and under the same terms, next, `Cn1cc(C2=C(c3nn(CCCN4CCCCC4)c4ncccc34)C(=O)NC2=O)c2ccccc21`: 2.66 µM; `Cn1cc(C2=C(c3nn(CCCCN4CCOCC4)c4ncccc34)C(=O)NC2=O)c2ccccc21`: 0.46 µM.
As a reminder, the inhibition is the change of the read-out against control, counted positive when it falls. Take `O=CNN1C(=O)C(c2c[nH]c3ccccc23)=C(c2n[nH]c3ncccc23)C1=O`: the inhibition in test [2] was -7.42%.
Turning to `CC(C)n1cc(C2=C(c3nn(CCCN4CCOCC4)c4ncccc34)C(=O)NC2=O)c2ccccc21`, the IC50 was greater than 40 µM in test [3]; greater than 40 µM in test [5]; greater than 40 µM in test [6]; greater than 40 µM in test [7]; greater than 40 µM in test [8]; 0.38 µM in test [1]. The inhibition entry in test [4] is “Active”.
As to `C=CCn1cc(C2=C(c3nn(CCCN4CCOCC4)c4ncccc34)C(=O)NC2=O)c2ccccc21`, in test [1], the IC50 was determined as 0.96 µM.
For `NN1C(=O)C(c2c[nH]c3ccccc23)=C(c2n[nH]c3ncccc23)C1=O`, in test [2], the inhibition was determined as 28.6%.
Turning to `O=C1NC(=O)C(c2n[nH]c3ncccc23)=C1c1c[nH]c2ccccc12`, in test [1], the IC50 came out at 7.31 µM.
In the case of `COC(=O)CN1C(=O)C(c2c[nH]c3ccccc23)=C(c2n[nH]c3ncccc23)C1=O`, in test [2], the inhibition was found to be 51.5%.
For the compound `O=C1NC(=O)C(c2nn(CCCN3CCOCC3)c3ncccc23)=C1c1cn(CCCN2CCOCC2)c2ccccc12`, the inhibition result in test [4] is “inactive”. Moreover, in test [1], the IC50 came to 1.29 µM.
Consider `CC(C)CN1C(=O)C(c2c[nH]c3ccccc23)=C(c2n[nH]c3ncccc23)C1=O`, for which, in test [2], the inhibition was 45.7%.
`NC(=O)NN1C(=O)C(c2c[nH]c3ccccc23)=C(c2n[nH]c3ncccc23)C1=O`: the inhibition in test [2] is -6.81%.
Take `Cn1cc(C2=C(c3n[nH]c4ncccc34)C(=O)NC2=O)c2ccccc21`: the IC50 in test [1] amounted to 12.3 µM.
As for `NC(=S)NN1C(=O)C(c2c[nH]c3ccccc23)=C(c2n[nH]c3ncccc23)C1=O`, in test [2], the inhibition came to 33.7%.
Regarding `CN(C)CCCn1nc(C2=C(c3cn(C)c4ccccc34)C(=O)NC2=O)c2cccnc21`, in test [1], the IC50 was determined as 5.69 µM.
On the same count and under the same terms, as for `CN1CCN(CCCn2nc(C3=C(c4cn(C)c5ccccc45)C(=O)NC3=O)c3cccnc32)CC1`, the figure is 3.34 µM; as for `C=Cn1cc(C2=C(c3nn(CCCN4CCOCC4)c4ncccc34)C(=O)NC2=O)c2ccccc21`, 8.84 µM.
For the compound `O=C1C(c2c[nH]c3ccccc23)=C(c2n[nH]c3ncccc23)C(=O)N1c1ccccc1`, the inhibition in test [2] stood at 4.14%.
Turning to `O=C1NC(=O)C(c2nn(CCCN3CCOCC3)c3ncccc23)=C1c1cn(CCCn2ccnc2)c2ccccc12`, the inhibition entry in test [4] was “inactive”. The IC50 in test [1] came out at 0.68 µM.
Taken in the same sequence, the figures for `Cn1cc(C2=C(c3nn(CCCN4CCOCC4)c4ncccc34)C(=O)NC2=O)c2ccccc21` were “Active” and 0.75 µM.
With `O=C1NC(=O)C(c2nn(CCCN3CCOCC3)c3ncccc23)=C1c1c[nH]c2ccccc12`, in test [4], the inhibition result is “Active”. The IC50 in test [1] was found to be 0.83 µM.
Consider `Cn1cc(C2=C(c3nn(CCCn4ccnc4)c4ncccc34)C(=O)NC2=O)c2ccccc21`, for which the IC50 in test [1] was 4.89 µM.
In the case of `Cn1cc(C2=C(c3nn(CCCO)c4ncccc34)C(=O)NC2=O)c2ccccc21`, the inhibition entry in test [4] was “Active”. For the same compound, the IC50 in test [1] was found to be 1.09 µM.
On to `Cn1cc(C2=C(c3nn(CCCCn4ccnc4)c4ncccc34)C(=O)NC2=O)c2ccccc21`, for which the IC50 in test [1] came to 0.96 µM.
On to `Cn1cc(C2=C(c3nn(CCN4CCOCC4)c4ncccc34)C(=O)NC2=O)c2ccccc21`, for which the IC50 in test [3] is greater than 40 µM; in test [5] it was greater than 40 µM; in test [6], greater than 40 µM; in test [7], greater than 40 µM; in test [8], greater than 40 µM; in test [1] it was 0.36 µM. Also, the inhibition result in test [4] is “Active”.
`Cn1cc(C2=C(c3nn(CCn4ccnc4)c4ncccc34)C(=O)NC2=O)c2ccccc21`: the IC50 was greater than 40 µM in test [3]; greater than 40 µM in test [5]; greater than 40 µM in test [6]; greater than 40 µM in test [7]; greater than 40 µM in test [8]; 0.81 µM in test [1]. Further, in test [4], the inhibition result was “Active”.
